Results on five compounds are retold here after ChEMBL document CHEMBL4351026, “Antifungal activity, mode of action variability, and subcellular distribution of coumarin-based antifungal azoles” (Eur J Med Chem, 2019).

Test [1] relates to Candida albicans. As to the kind of experiment: Antifungal activity against Candida albicans ATCC 90028 assessed as reduction in fungal cell growth incubated for 24 hrs by MTT based broth double dilution method. Format: functional. The note with it: ATCC 90028, 24 h. An outline of the steps: (§1)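 Broth double-dilution in Casitone broth. Starter cultures were grown 24 or 48 h at 37 °C, 5% CO₂, diluted 1:100, and added to serial two-fold dilutions at 64 to 0.007 µg/mL. Final inoculum was 5 x 10^4 to 5 x 10^5 CFU/mL; DMSO was 0.0012–1.3%. Plates were incubated at 37 °C, 5% CO₂, then MTT was added for 2 h. MIC followed CLSI M27-A3. Triplicates, two independent experiments.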

Test [2] deals with Candida albicans. As to the kind of experiment: Antifungal activity against Candida albicans P-87 assessed as reduction in fungal cell growth incubated for 24 hrs by MTT based broth double dilution method. Format: functional. The note with it: P-87, 24 h. An outline of the steps: as §1
For test [3], the system named is Candida albicans. Put plainly: Antifungal activity against Candida albicans SN152 assessed as reduction in fungal cell growth incubated for 24 hrs by MTT based broth double dilution method. Particulars: SN152, 24 h. It is filed as functional. The method, boiled down: as §1
The subject of test [4] is Nakaseomyces glabratus. Put plainly: Antifungal activity against Candida glabrata ATCC 66032 assessed as reduction in fungal cell growth incubated for 24 hrs by MTT based broth double dilution method. It is filed as functional. Particulars: ATCC 66032, 24 h. An outline of the steps:
as §1

For test [5], the system named is Nakaseomyces glabratus. Put plainly: Antifungal activity against Candida glabrata ATCC 2001 assessed as reduction in fungal cell growth incubated for 24 hrs by MTT based broth double dilution method. Format: functional. Particulars: ATCC 2001, 24 h. An outline of the steps: as §1
Test [6] concerns Nakaseomyces glabratus. As to the kind of experiment: Antifungal activity against Candida glabrata 192 assessed as reduction in fungal cell growth incubated for 24 hrs by MTT based broth double dilution method. It is filed as functional. The note with it: Nakaseomyces glabratus, 192, 24 h. An outline of the steps:
as §1

For test [7], the system named is Candida parapsilosis. Put plainly: Antifungal activity against Candida parapsilosis ATCC 90018 assessed as reduction in fungal cell growth incubated for 24 hrs by MTT based broth double dilution method. Format: functional. The note with it: Lodderomyces parapsilosis, ATCC 90018, 24 h. An outline of the steps:
as §1

Test [8] relates to Candida parapsilosis. Put plainly: Antifungal activity against Candida parapsilosis ATCC 22019 assessed as reduction in fungal cell growth incubated for 24 hrs by MTT based broth double dilution method. Format: functional. The note with it: Lodderomyces parapsilosis, ATCC 22019, 24 h. The method, boiled down: as §1
Test [9] relates to Meyerozyma guilliermondii. As to the kind of experiment: Antifungal activity against Candida guilliermondii T-47 assessed as reduction in fungal cell growth incubated for 24 hrs by MTT based broth double dilution method. Format: functional. Particulars: T-47, 24 h. An outline of the steps: as §1
A further test concerns Candida dubliniensis. As to the kind of experiment: Antifungal activity against Candida dubliniensis T-99 assessed as reduction in fungal cell growth incubated for 24 hrs by MTT based broth double dilution method. Format: functional. The note with it: T-99, 24 h. An outline of the steps:
as §1

The test system of test [10] is Candida albicans. Put plainly: Antifungal activity against Candida albicans ATCC 90028 assessed as reduction in fungal cell growth incubated for 48 hrs by MTT based broth double dilution method. Particulars: ATCC 90028, 48 h. Format: functional. An outline of the steps:
as §1

The subject of test [11] is Candida albicans. As to the kind of experiment: Antifungal activity against Candida albicans SN152 assessed as reduction in fungal cell growth incubated for 48 hrs by MTT based broth double dilution method. Particulars: SN152, 48 h. Format: functional. An outline of the steps: as §1
Test [12] relates to Nakaseomyces glabratus. Put plainly: Antifungal activity against Candida glabrata ATCC 66032 assessed as reduction in fungal cell growth incubated for 48 hrs by MTT based broth double dilution method. It is filed as functional. The note with it: ATCC 66032, 48 h. An outline of the steps: as §1
For test [13], the system named is Nakaseomyces glabratus. As to the kind of experiment: Antifungal activity against Candida glabrata 192 assessed as reduction in fungal cell growth incubated for 48 hrs by MTT based broth double dilution method. Format: functional. Particulars: Nakaseomyces glabratus, 192, 48 h. An outline of the steps:
as §1

The target in another test is Cytochrome P450 3A4 (Homo sapiens, UniProt P08684). As to the kind of experiment: Inhibition of recombinant human CYP3A4 using Luciferin-PPXE as substrate preincubated for 10 mins followed by NADPH addition measured after 15 mins by luminometric method. It is filed as ADME. The method, boiled down: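 P450-Glo luminescent assay, Luciferin-PPXE substrate. Compound was mixed with membranes containing recombinant human CYP3A4; controls were vehicle with membranes lacking CYP3A4. After 10 min preincubation at 37 °C, NADPH regeneration reagent was added and the mixture kept 15 min at 37 °C. Luciferin detection reagent stopped the reaction; after 20 min at room temperature, luminescence was read. Duplicates.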

Usually MIC stands for the smallest concentration in the dilution series that meets the test's criterion for growth inhibition. As usually defined, the IC50 is the midpoint of a concentration-inhibition curve.

Values after ≈ are worked out from the molar mass of the structure shown.

Chain of Cytochrome P450 3A4 (P08684 whole entry): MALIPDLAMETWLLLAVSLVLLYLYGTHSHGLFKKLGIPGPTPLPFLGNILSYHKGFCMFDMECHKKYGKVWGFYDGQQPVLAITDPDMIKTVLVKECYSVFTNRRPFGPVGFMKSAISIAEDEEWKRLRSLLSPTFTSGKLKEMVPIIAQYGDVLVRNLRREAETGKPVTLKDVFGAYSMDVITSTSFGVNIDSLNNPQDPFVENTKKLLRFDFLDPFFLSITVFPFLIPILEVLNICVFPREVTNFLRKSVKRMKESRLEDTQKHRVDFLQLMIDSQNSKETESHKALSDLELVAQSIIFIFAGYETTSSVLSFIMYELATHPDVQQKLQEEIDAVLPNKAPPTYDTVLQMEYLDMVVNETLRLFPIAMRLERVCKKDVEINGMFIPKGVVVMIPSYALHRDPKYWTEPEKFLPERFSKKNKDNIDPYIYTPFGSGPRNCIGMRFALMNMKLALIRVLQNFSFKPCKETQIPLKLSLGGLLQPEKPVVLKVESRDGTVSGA

With `O=C(NCC(O)(Cn1cncn1)c1ccc(F)cc1F)c1cc2ccccc2[nH]c1=O` (racemic), the MIC with Candida albicans [1] was 2 µg/mL (≈ 4.7 µM); in the test with Candida albicans [2], 1 µg/mL (≈ 2.35 µM); with Candida albicans [3], 0.5 µg/mL (≈ 1.18 µM); in the test on Nakaseomyces glabratus [4] it was over 64 µg/mL; in the test with Nakaseomyces glabratus [5] it was 64 µg/mL (≈ 150 µM); in the test on Nakaseomyces glabratus [6], 16 µg/mL (≈ 37.6 µM). The minimum inhibitory concentration (MIC) in the test on Candida parapsilosis [7] came out at 2 µg/mL (≈ 4.7 µM); in the test on Candida parapsilosis [8], 8 µg/mL (≈ 18.8 µM); in test [9], 8 µg/mL (≈ 18.8 µM); with Candida dubliniensis it was 8 µg/mL (≈ 18.8 µM).

For the compound `O=C(NCC(O)(Cn1cncn1)c1ccc(F)cc1F)c1cc2ccc(Cl)cc2[nH]c1=O` (racemic), the minimal inhibitory concentration (MIC) in the test on Candida albicans [1] is 1 µg/mL (≈ 2.17 µM); with Candida albicans [2], 1 µg/mL (≈ 2.17 µM); in the test with Candida albicans [3], 0.5 µg/mL (≈ 1.09 µM); in the test with Nakaseomyces glabratus [4], 64 µg/mL (≈ 139 µM); with Nakaseomyces glabratus [5], over 64 µg/mL; with Nakaseomyces glabratus [6] it was 16 µg/mL (≈ 34.8 µM). Moreover, the MIC with Candida parapsilosis [7] was 1 µg/mL (≈ 2.17 µM); in the test with Candida parapsilosis [8], 8 µg/mL (≈ 17.4 µM); in test [9], 8 µg/mL (≈ 17.4 µM); in the test with Candida dubliniensis it was 8 µg/mL (≈ 17.4 µM).

Regarding `O=C(NCC(O)(Cn1cncn1)c1ccc(F)cc1F)c1cc2ccc(O)cc2oc1=O` (racemic), the MIC is 64 µg/mL (≈ 145 µM) in the test with Candida albicans [1]; 64 µg/mL (≈ 145 µM) with Candida albicans [2]; over 64 µg/mL with Candida albicans [3]; over 64 µg/mL in the test on Nakaseomyces glabratus [4]; 64 µg/mL (≈ 145 µM) in the test with Nakaseomyces glabratus [5]; over 64 µg/mL in the test on Nakaseomyces glabratus [6]. Also, the MIC (with Candida parapsilosis [7]; with Candida parapsilosis [8]; in test [9]; in the test with Candida dubliniensis) was over 64 µg/mL throughout.

As to `CCC(CC)Oc1ccc2cc(C(=O)NCC(O)(Cn3cncn3)c3ccc(F)cc3F)c(=O)oc2c1` (racemic), the minimal inhibitory concentration (MIC) with Candida albicans [1] was 0.125 µg/mL (≈ 0.244 µM); in the test with Candida albicans [2], 0.125 µg/mL (≈ 0.244 µM); with Candida albicans [3] it was 0.25 µg/mL (≈ 0.488 µM); in the test with Nakaseomyces glabratus [4], over 64 µg/mL; with Nakaseomyces glabratus [5] it was 32 µg/mL (≈ 62.4 µM); with Nakaseomyces glabratus [6], 4 µg/mL (≈ 7.8 µM). The minimal inhibitory concentration (MIC) in the test with Candida parapsilosis [7] is 0.5 µg/mL (≈ 0.976 µM); in the test with Candida parapsilosis [8], 2 µg/mL (≈ 3.9 µM); in [9] it was 2 µg/mL (≈ 3.9 µM); in the test with Candida dubliniensis, 2 µg/mL (≈ 3.9 µM); in the test on Candida albicans [10], 0.5 µg/mL (≈ 0.976 µM); in the test on Candida albicans [11] it was 0.5 µg/mL (≈ 0.976 µM). Also, the MIC in the test on Nakaseomyces glabratus [12] was over 64 µg/mL; in the test with Nakaseomyces glabratus [13], 8 µg/mL (≈ 15.6 µM). In addition, the IC50 at Cytochrome P450 3A4 was at least 2500 nM.

For `COc1ccc2cc(C(=O)NCC(O)(Cn3cncn3)c3ccc(F)cc3F)c(=O)[nH]c2c1` (racemic), the MIC in the test with Candida albicans [1] was 1 µg/mL (≈ 2.2 µM); in the test with Candida albicans [2] it was 2 µg/mL (≈ 4.39 µM); in the test with Candida albicans [3], 4 µg/mL (≈ 8.78 µM); in the test on Nakaseomyces glabratus [4] it was over 64 µg/mL; with Nakaseomyces glabratus [5], over 64 µg/mL; in the test with Nakaseomyces glabratus [6], over 64 µg/mL. Moreover, the MIC in the test on Candida parapsilosis [7] was 2 µg/mL (≈ 4.39 µM); with Candida parapsilosis [8] it was over 64 µg/mL; in [9], over 64 µg/mL; in the test on Candida dubliniensis, over 64 µg/mL.
